Marks after values point to notes of the source that are not given here.
Key:
DQA1*03:01; DQB1*03:02 = DQA1*03:01; DQB1*03:02 (Homo sapiens, UniProt P01909+P01920, A209T/A45G/C70Q/D89A/DUP78-78/E183D/E77G/F237L/G63E/H199R/I129T/K197E/L178F/L74F/L98V/Q57E/Q76R/S185I/S97I/T217I/T49S/V73L/Y58L); test: REVEAL MHC-peptide binding assay; conditions: HLA DQB1*03:02; percentage of signal of positive control peptide
In short: (§1)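 Overlapping 15-mer peptides (3-residue offset) spanning brown shrimp tropomyosin (Q3Y8M6) were tested in the REVEAL assay. It detects peptide-stabilised, natively folded MHC class II complexes via a labeled antibody. Scores at 0 and 24 h are expressed as % of signal from an allele-specific known T-cell epitope positive control. An intermediate-affinity control peptide verified assay performance. A score of ≥10% counted as a good binder.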

DRB1*11:01 = DRB1*11:01 (Homo sapiens, UniProt P01903+P01911, A100R/A169T/A87E/I96F/K41T/L162R/M171V/P40S/Q125H/Q178H/Q39Y/Q99D/R42S/S66Y/T262R/V115G/W38E); test: REVEAL MHC-peptide binding assay; conditions: HLA DRB1*11:01; percentage of signal of positive control peptide
In short: as §1

DRB1*15:01 = DRB1*15:01 (Homo sapiens, UniProt P01903+P01911); test: REVEAL MHC-peptide binding assay; conditions: HLA DRB1*15:01; percentage of signal of positive control peptide
In short: as §1

DQA1*01:01; DQB1*05:01 = DQA1*01:01; DQB1*05:01 (Homo sapiens, UniProt P01909+P01920, A157S/A45G/A70V/C70R/D89V/E106S/E118A/E183D/E77G/F83G/G63E/H151Q/H199R/H252R/H253Q/I129T/I235V/I88M/INS77G/K197Q/L107V/L117V/L119Y/L178F/L71W/L74F/L85Q/L91A/L98M/M46L/N214S/P87R/Q116E/Q256R/Q57E/Q76K/R102G/R240Q/R75S/R78G/S102Y/S185I/S41F/S97I/T103A/T109R/T121G/T122I/T172A/T86R/V148I/V68A/V73E/Y34C/Y58G/Y62H); test: REVEAL MHC-peptide binding assay; conditions: HLA DQB1*05:01; percentage of signal of positive control peptide
In short: as §1

DRB1*13:01 = DRB1*13:01 (Homo sapiens, UniProt P01903+P01911, A100E/A169T/K41T/L162R/M171V/P40S/Q125H/Q178H/Q39Y/Q99D/R42S/S66N/T262R/W38E/Y61H); test: REVEAL MHC-peptide binding assay; conditions: HLA DRB1*13:01; percentage of signal of positive control peptide
In short: as §1

DRB1*04:01 = DRB1*04:01 (Homo sapiens, UniProt P01903+P01911, A100K/A169T/F76Y/I96L/K127E/L162R/M171V/N62H/P40V/Q125Y/R42H/S133A/S149N/S66Y/V115G/V209L/W38E); test: REVEAL MHC-peptide binding assay; conditions: HLA DRB1*04:01; percentage of signal of positive control peptide
In short: as §1

DRB1*03:01 = DRB1*03:01 (Homo sapiens, UniProt P01903+P01911, A100K/A102G/A103R/A169T/F55Y/I96L/K41T/L162R/M171V/P40S/Q125H/Q178H/Q39Y/R42S/S66N/T106N/T262R/W38E/Y61H); test: REVEAL MHC-peptide binding assay; conditions: HLA DRB1*03:01; percentage of signal of positive control peptide
In short: as §1

DQA1*05:01; DQB1*02:01 = DQA1*05:01; DQB1*02:01 (Homo sapiens, UniProt P01909+P01920, A45G/A70V/D89A/E106A/E77G/E98D/H199R/L107V/N214S/P84L/P87L/T103K/T109R/T172A/T60S/V78E/V99I/Y58L/Y62S/Y69I/Y79F); test: REVEAL MHC-peptide binding assay; conditions: HLA DQB1*02:01; percentage of signal of positive control peptide
In short: as §1

DRB1*07:01 = DRB1*07:01 (Homo sapiens, UniProt P01903+P01911, A100R/A102G/A103Q/D57E/D86V/E43K/F76Y/K127E/L162R/M171V/P40G/Q125H/Q99D/R33Q/R42Y/R54Q/S133A/S66F/T210M/V115G/Y107V/Y59L/Y89S); test: REVEAL MHC-peptide binding assay; conditions: HLA DRB1*07:01; percentage of signal of positive control peptide
In short: as §1

MHC class II alleles = test: REVEAL MHC-peptide binding assay; parameters: species or system human; conditions: % of the positive control; allele not given
In short: as §1

DRB1*09:01 = DRB1*09:01 (Homo sapiens, UniProt P01903+P01911, A100R/A103E/D57H/D86V/F55Y/F60I/F76Y/I96F/K127E/L162R/M171V/P40D/Q125H/Q99R/R33Q/R42F/S133A/S66N/T210M/V115G/W38K/Y107V/Y59G/Y89S); test: REVEAL MHC-peptide binding assay; conditions: HLA DRB1*09:01; percentage of signal of positive control peptide
In short: as §1

DRB1*10:01 = DRB1*10:01 (Homo sapiens, UniProt P01903+P01911, A100R/A169T/D57E/F55L/F60V/F69Y/F76Y/I96L/L162R/M171V/P40V/Q260P/Q39E/Q99R/R195Q/R42F/S149N/S66Y/T210M/V115G/V67A/W38E/Y59R/Y61H); test: REVEAL MHC-peptide binding assay; conditions: HLA DRB1*10:01; percentage of signal of positive control peptide
In short: as §1

CD4 T cells = test: CFSE CD4 T cell proliferation assay; format: cell-based, human
[1] = tested on: Peripheral blood mononuclear cells (PBMC); test: Tritiated thymidine proliferation assay; format: cell-based, human

Q: With “1: tropomyosin-derived 15-mer MDAIKKKMQAMKLEK [Peptide 1]” as the substance, how does the Binding score (DQA1*03:01; DQB1*03:02) read?
A: 35.20%

Q: What about the Binding score (DRB1*11:01) of the same substance?
A: 18.74%

Q: What about the Binding score (DRB1*15:01) of the same substance?
A: 14.02%

Q: For “2: tropomyosin-derived 15-mer IKKKMQAMKLEKDNA [Peptide 2]”, which Binding score (DQA1*01:01; DQB1*05:01) is on record?
A: 13.94%

Q: And the Binding score (DRB1*13:01)?
A: 26.06%

Q: “3: tropomyosin-derived 15-mer KMQAMKLEKDNAMDR [Peptide 3]” was tested. Which Binding score (DRB1*04:01) did it give?
A: 23.52%

Q: For “4: tropomyosin-derived 15-mer AMKLEKDNAMDRADT [Peptide 4]”, which Binding score (DRB1*03:01) is on record?
A: 74.69%

Q: With “5: tropomyosin-derived 15-mer LEKDNAMDRADTLEQ [Peptide 5]” as the substance, how does the Binding score (DRB1*03:01) read?
A: 66.31%

Q: How did the Binding score (DRB1*04:01) turn out when “7: tropomyosin-derived 15-mer MDRADTLEQQNKEAN [Peptide 7]” was run?
A: 22.16%

Q: Which Binding score (DQA1*05:01; DQB1*02:01) does the source give for “8: tropomyosin-derived 15-mer ADTLEQQNKEANNRA [Peptide 8]” here?
A: 20.74%

Q: With “10: tropomyosin-derived 15-mer QNKEANNRAEKSEEE [Peptide 10]” as the substance, how does the Binding score (DQA1*05:01; DQB1*02:01) read?
A: 25.17%

Q: Which Binding score (DRB1*07:01) does the source give for “13: tropomyosin-derived 15-mer EKSEEEVHNLQKRMQ [Peptide 13]” here?
A: 26.79%

Q: “15: tropomyosin-derived 15-mer VHNLQKRMQQLENDL [Peptide 15]” was tested. Which Binding score (DRB1*11:01) did it give?
A: 11.01%

Q: For “18: tropomyosin-derived 15-mer QLENDLDQVQESLLK [Peptide 18]”, which “Binding score (relative binding affinity)” value (MHC class II alleles) is on record?
A: ≤ 10%

Q: What about the Binding score (DRB1*04:01) of the same substance?
A: 9.10 ^a %

Q: For “21: tropomyosin-derived 15-mer QESLLKANIQLVEKD [Peptide 21]”, which Binding score (DRB1*09:01) is on record?
A: 8.32 ^a %

Q: What does the source list for “24: tropomyosin-derived 15-mer QLVEKDKALSNAEGE [Peptide 24]”?
A: Binding score (DRB1*03:01): 45.59%; Binding score (DRB1*04:01): 20.62%

Q: With “29: tropomyosin-derived 15-mer VAALNRRIQLLEEDL [Peptide 29]” as the substance, how does the Binding score (DRB1*11:01) read?
A: 22.35%

Q: And the Binding score (DRB1*13:01)?
A: 19.31%

Q: For “34: tropomyosin-derived 15-mer ERSEERLNTATTKLA [Peptide 34]”, which Binding score (DQA1*01:01; DQB1*05:01) is on record?
A: 22.67%

Q: With “36: tropomyosin-derived 15-mer LNTATTKLAEASQAA [Peptide 36]” as the substance, how does the Binding score (DRB1*04:01) read?
A: 43.87%

Q: “43: tropomyosin-derived 15-mer RKVLENRSLSDEERM [Peptide 43]” was tested. Which Binding score (DQA1*01:01; DQB1*05:01) did it give?
A: 7.11 ^a %

Q: And the “Binding score (relative binding affinity)” value (MHC class II alleles)?
A: ≤ 10%

Q: For “49: tropomyosin-derived 15-mer ENQLKEARFLAEEAD [Peptide 49]”, which Binding score (DQA1*01:01; DQB1*05:01) is on record?
A: 19.65%

Q: Which results are given for “51: tropomyosin-derived 15-mer ARFLAEEADRKYDEV [Peptide 51]”?
A: Binding score (DRB1*03:01): 15.03%; Binding score (DRB1*04:01): 11.06%

Q: For “53: tropomyosin-derived 15-mer EADRKYDEVARKLAM [Peptide 53]”, which Binding score (DRB1*11:01) is on record?
A: 13.67%

Q: With “54: tropomyosin-derived 15-mer RKYDEVARKLAMVEA [Peptide 54]” as the substance, how does the Binding score (DQA1*03:01; DQB1*03:02) read?
A: 7.98 ^a %

Q: For “57: tropomyosin-derived 15-mer LAMVEADLERAEERA [Peptide 57]”, which Binding score (DRB1*03:01) is on record?
A: 19.46%

Q: Which Binding score (DRB1*10:01) does the source give for “58: tropomyosin-derived 15-mer VEADLERAEERAETG [Peptide 58]” here?
A: 39.12%

Q: How did the Binding score (DRB1*03:01) turn out when “63: tropomyosin-derived 15-mer ESKIVELEEELRVVG [Peptide 63]” was run?
A: 29.06%

Q: How did the Binding score (DQA1*05:01; DQB1*02:01) turn out when “66: tropomyosin-derived 15-mer ELRVVGNNLKSLEVS [Peptide 66]” was run?
A: 24.15%

Q: And the Binding score (DRB1*04:01)?
A: 25.05%

Q: Which Binding score (DQA1*01:01; DQB1*05:01) does the source give for “74: tropomyosin-derived 15-mer AYKEQIKTLTNKLKA [Peptide 74]” here?
A: 14.73%

Q: And the Binding score (DQA1*03:01; DQB1*03:02)?
A: 19.28%

Q: And the Binding score (DRB1*11:01)?
A: 10.94%

Q: And the Binding score (DRB1*07:01)?
A: 74.20%

Q: And the Binding score (DRB1*04:01)?
A: 41.94%

Q: What does the source list for “76: tropomyosin-derived 15-mer KTLTNKLKAAEARAE [Peptide 76]”?
A: Binding score (DRB1*10:01): 37.57%; Binding score (DRB1*09:01): 89.92%

Q: Which Binding score (DQA1*01:01; DQB1*05:01) does the source give for “80: tropomyosin-derived 15-mer RAEFAERSVQKLQKE [Peptide 80]” here?
A: 9.26 ^a %

Q: What about the “Binding score (relative binding affinity)” value (MHC class II alleles) of the same substance?
A: ≤ 10%

Q: Tetanus Toxoid was tested. Which “CD4 T cell proliferation (CFSE)” value (CD4 T cells) did it give?
A: much greater level of CD4 T cell proliferation

Q: What about the “Proliferative T cell response by tritiated-thymidine incorporation” value [1] of the same substance?
A: much higher proliferative responses
